Converted amounts (≈) assume the structure as drawn.
What was measured:
[1] = target: Protease (Human immunodeficiency virus 1) (UniProt Q9YQ12); experiment: Inhibition of HIV1 recombinant protease at 1 nM after 3 hrs by fluorescence assay
Protease = Protease (Human immunodeficiency virus 1, UniProt Q9YQ12); experiment: Inhibition of HIV1 recombinant protease after 15 mins by fluorescence assay
[2] = target: Protease (Human immunodeficiency virus 1) (UniProt Q9YQ12); experiment: Inhibition of HIV1 recombinant protease at 50 nM after 15 mins by fluorescence assay
In short: (§1)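 Recombinant HIV-1 protease was assayed in MES–NaOH pH 5.5 with DTT, EDTA and NaCl, with inhibitor at 50 nM final (500 nM DMSO stock). The substrate was H-Lys-Ala-Arg-Val-Tyr-Phe(p-NO2)-Glu-Ala-Nle-NH2, and the reaction ran 15 min at 37 °C. It was stopped with 1 N HCl. The N-terminal fragment was quantified by RP-HPLC with fluorescence at ex 275/em 305 nm.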

[3] = tested on: Human immunodeficiency virus 1; experiment: Antiviral activity against HIV1 pNL4-3 infected in human MT4 cells assessed as inhibition of virus-induced cytopathic effect after 5 days by MTT assay; type: functional, organism-based; settings: Human immunodeficiency virus 1, pNL4-3, MT4, 120 h
In short: (§2)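 HIV-1 (IIIB or pNL4-3) inoculated into MT-4 cells. Cultures were treated with an equal volume of a 1% DMSO solution of compound at several concentrations plus 10% fetal bovine serum, then incubated 5 days at 37 °C in CO2, in triplicate. After MTT, optical density gave the percent cytopathic effect reduction. EC50 was fitted to a median-effect equation.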

[4] = tested on: Human immunodeficiency virus; experiment: Inhibition of recombinant HIV protease at 50 nM after 15 mins by fluorescence assay
In short: as §1

[5] = tested on: Human immunodeficiency virus 1; experiment: Antiviral activity against HIV1 3B infected in human MT4 cells assessed as inhibition of virus-induced cytopathic effect after 5 days by MTT assay; type: functional, organism-based; settings: Human immunodeficiency virus 1, 3B, MT4, 120 h
In short: as §2

[6] = tested on: Human immunodeficiency virus 1; experiment: Ratio of EC50 for HIV1 pNL4-3 infected in human MT4 cells in presence of 50% human serum to EC50 for HIV1 pNL4-3 infected in human MT4 cells in absence of human serum; type: functional
In short: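 HIV-1 pNL4-3 was inoculated into MT-4 cells, then test compound was added at several concentrations in 1% DMSO with 10% FBS. Cultures were incubated 5 days at 37 °C in CO2, in triplicate, and the cytopathic effect was read by MTT optical density. EC50 was fitted to a median-effect equation with and without 50% human serum. The serum binding effect is their ratio.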

[7] = tested on: Human immunodeficiency virus 1; experiment: Antiviral activity against HIV1 pNL4-3 infected in human MT4 cells assessed as inhibition of virus-induced cytopathic effect after 5 days by MTT assay in presence of 50% human serum; type: functional, organism-based; settings: Human immunodeficiency virus 1, pNL4-3, MT4, 120 h
In short: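 MT-4 cells were infected with wild-type HIV-1 (IIIB or pNL4-3) in the presence of 50% human serum. Compound was added at several concentrations from a 1% DMSO solution, and cells were incubated 5 days at 37 °C in triplicate. Cytopathic effect reduction was read by MTT optical density, and EC50 was derived from a median-effect equation fit.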

[8] = Aqueous solubility in 0.1% TFA after 30 mins by RP-HPLC analysis; type: physicochemical; settings: 0.1% TFA in water
[9] = tested on: Human immunodeficiency virus 1; experiment: Antiviral activity against HIV1 pNL4-3 infected in human MT4 cells assessed as inhibition of virus-induced cytopathic effect after 5 days by MTT assay in absence of human serum; type: functional, organism-based; settings: Human immunodeficiency virus 1, pNL4-3, MT4, 120 h
In short: as §2

[10] = tested on: Human immunodeficiency virus 1; experiment: Antiviral activity against indinavir-resistant HIV1 harboring L10R/M46I/L63P/V82T/I84V mutant protease infected in human MT4 cells assessed as inhibition of virus-induced cytopathic effect after 5 days by MTT assay; type: functional, organism-based; settings: Human immunodeficiency virus 1, MT4, 120 h
In short: (§3)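 MT-4 cells inoculated with HIV-1 wild-type pNL4-3 or indinavir-resistant IND-R, then given an equal volume of compound in 1% DMSO at several concentrations with 10% fetal bovine serum. Incubated 5 days at 37 °C in CO2, in triplicate. MTT read-out by optical density gave percent cytopathic-effect reduction; EC50 was fitted to a median-effect equation.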

[11] = tested on: Human immunodeficiency virus 1; experiment: Fold resistance, ratio of EC50 for indinavir-resistant HIV1 harboring L10R/M46I/L63P/V82T/I84V mutant protease infected in human MT4 cells to EC50 for HIV1 pNL4-3 infected in human MT4 cells; type: functional
In short: as §3

Sequence of Protease (Human immunodeficiency virus 1) (Q9YQ12 as listed by the source): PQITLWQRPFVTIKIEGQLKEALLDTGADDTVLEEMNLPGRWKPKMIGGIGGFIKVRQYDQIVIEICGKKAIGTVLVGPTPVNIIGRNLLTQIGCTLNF
Sequence of Protease (Q9YQ12 whole entry): as the sequence (Q9YQ12 as listed by the source) above

Cc1cccc(C)c1CNC(=O)[C@H]1N(C(=O)[C@@H](O)[C@H](Cc2ccccc2)NC(=O)c2cccc(O)c2C)CSC1(C)C
inhibition [1]: 82%
Ki (Protease): 0.0024 nM
inhibition [2]: 99%

C=C(C)CNC(=O)[C@H]1N(C(=O)[C@@H](O)[C@H](Cc2ccccc2)NC(=O)c2cccc(O)c2C)CSC1(C)C
EC50 [3]: 17 nM
Ki (Protease): 0.19 nM
inhibition [2]: 98%

Cc1c(O)cccc1C(=O)N[C@@H](Cc1ccccc1)[C@H](O)C(=O)N1CSC(C)(C)[C@H]1C(=O)NC(C)(C)c1ccccc1
inhibition [4]: 82%
EC50 [5]: 123 nM

C=C(C)CNC(=O)[C@H]1N(C(=O)[C@@H](O)[C@H](Cc2ccccc2)NC(=O)COc2c(C)cc(N)cc2C)CSC1(C)C
inhibition [1]: 43%
Ratio EC50 [6]: 8.2
EC50 [7]: 82 nM
solubility at 0.5 h [8]: 8480 µg/mL (≈ 14.9 mM)
inhibition [2]: 98%
EC50 [9]: 10 nM

Cc1ccccc1CNC(=O)[C@H]1N(C(=O)[C@@H](O)[C@H](Cc2ccccc2)NC(=O)c2cccc(O)c2C)CSC1(C)C
EC50 [10]: 100 nM
EC50 [3]: 60 nM
inhibition [1]: 72%
Ki (Protease): 0.031 nM
Ratio EC50 [11]: 1.7
EC50 [5]: 33 nM
inhibition [2]: 99%

Cc1c(O)cccc1CNC(=O)[C@H]1N(C(=O)[C@@H](O)[C@H](Cc2ccccc2)NC(=O)c2cccc(O)c2C)CSC1(C)C
EC50 [10]: 155 nM
EC50 [3]: 162 nM
inhibition [1]: 41%
Ratio EC50 [11]: 1
EC50 [5]: 120 nM
inhibition [2]: 95%

Source: ChEMBL document CHEMBL1154734, “Small-sized human immunodeficiency virus type-1 protease inhibitors containing allophenylnorstatine to explore the S2' pocket” (J Med Chem, 2009)
